High-throughput results (PubChem BioAssay)
KCNK3 block = human KCNK3 channel inhibition, primary screen. O14649. 340,000 compounds, 0.84% hits. CHO-KCNK3 thallium flux, FluxOR fluorescence; hits give low values. B-score at 10 µM;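 active = B-score under library mean minus 4 SD, starting fluorescence ratio at most library mean plus 5 SD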;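 note: more negative B-score means stronger inhibition of thallium flux through KCNK3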
Kir21 block = inhibitors of mouse Kir2.1 inward-rectifier potassium channel | HEK293-Kir2.1, FluxOR thallium flux fluorescence; hits give low values | 310,000 compounds, 0.85% hits | B-score at 10 µM | AID 1672 | P35561;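 active = fluorescence ratio B-score at or below minus 3 SD of library scores, with starting-brightness B-score within 2 SD, cut at about -4.2 in these data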;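 note: channel flux triggered by added potassium and thallium sulfate stimulus; B-score of peak minus minimum fluorescence over baseline after thallium stimulus; more negative B-score means stronger Kir2.1 block with less thallium influx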
KCNQ1 pot = potentiators or activators of human KCNQ1 potassium channel; P51787; CHO-K1 KCNQ1, thallium flux FluxOR fluorescence; hits give high values; B-score at 10 µM; 310,000 compounds, 0.35% hits; AID 2648;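 active = fluorescence ratio B-score, a plate-corrected score, at least three library SD, with initial intensity B-score within 5 SD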
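Assay system: stable KCNQ1 CHO-K1 line; medium: assay buffer, equal DMSO in all wells; timing: 90 min dye loading and 20 min compound exposure, both at room temperature; technique: kinetic FluxOR thallium fluorescence, 10-s 1-Hz baseline, 110-s post-stimulus read; read-out basis: B score of baseline-normalized fluorescence ratio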
KCNK9 inh-1 = human KCNK9 channel inhibition | Q9NPC2 | HEK293 KCNK9, FluxOR thallium flux fluorescence; hits give low values | B-score at 10 µM | 310,000 compounds, 1.2% hits | AID 488922;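 active = ratio B-score over 3 SD below the library mean, with starting fluorescence within 5 SD of its mean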;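 note: negative B-score means less thallium flux so channel inhibition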
Target sequence (Q9NPC2 whole entry, looked up): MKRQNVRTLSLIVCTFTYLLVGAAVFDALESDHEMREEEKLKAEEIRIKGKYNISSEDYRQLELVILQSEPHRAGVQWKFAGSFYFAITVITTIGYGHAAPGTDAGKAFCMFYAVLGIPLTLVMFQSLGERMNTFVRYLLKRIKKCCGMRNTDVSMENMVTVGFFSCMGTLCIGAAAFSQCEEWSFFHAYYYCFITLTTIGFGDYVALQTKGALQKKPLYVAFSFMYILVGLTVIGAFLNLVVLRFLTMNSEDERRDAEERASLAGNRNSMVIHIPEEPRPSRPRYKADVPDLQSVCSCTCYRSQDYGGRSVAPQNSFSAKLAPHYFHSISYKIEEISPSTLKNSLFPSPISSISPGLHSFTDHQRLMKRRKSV
hERG protect = compounds protecting human hERG from proarrhythmic drug block; 310,000 compounds, 0.51% hits; AID 1511; CHO-hERG, FluxOR thallium flux, dofetilide IC70 present; activation (rescue from dofetilide block), less the hit threshold, % at 10 µM;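 active = activation above the mean of controls blocked by dofetilide plus 5 SD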;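 note: thallium influx through hERG after potassium depolarization seen as dye fluorescence rise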
KCNQ1 inh = blocks the human KCNQ1 potassium channel; CHO-K1 KCNQ1, FluxOR thallium flux fluorescence; hits give high values; AID 2642; P51787; B-score at 10 µM; 310,000 compounds, 1.3% hits;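 active = compounds whose thallium flux B-score, printed positive for inhibition, exceeds three library SD while starting fluorescence stays within three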;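 note: channel opened by potassium depolarization with thallium stimulus after 20 min compound exposure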
hERG inh = counter-screen for Kir2.1 inhibitors: effect on human hERG. 320 compounds, 20% hits. shares compounds with Kir21 block. hERG-expressing cells, thallium flux. inhibition, % at 10 µM;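 note: host cells are CHO cells stably expressing hERG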
KCNK9 inh-2 = human KCNK9 off-target activity of Kir2.1 blockers; shares compounds with Kir21 block; KCNK9-expressing cells, ion flux inhibition; inhibition, % at 10 µM; 320 compounds, 5% hits
Kir2-1 patch inh = blocks mouse Kir2.1 current in automated electrophysiology. inhibition, % at 25 µM. 320 compounds, 71% hits. Kir2.1 cells, automated patch-clamp current inhibition. shares compounds with Kir21 block
* = called active by the depositor; i = inactive; ? = inconclusive; nt = no result given. Rows were chosen to be rich in hits. Some 3.7% of all compounds tested hit in one or more screens of this group. Unless noted, the rule behind the calls is not given here.

SMILES	KCNK3 block	Kir21 block	KCNQ1 pot	KCNK9 inh-1	hERG protect	KCNQ1 inh	hERG inh	KCNK9 inh-2	Kir2-1 patch inh
COc1ccc(Nc2ccnc3ccccc23)cc1	i	-15*	i	i	-10	i	i	i	82%*
O=C(NCCCN1CCOCC1)c1ccc(/C=C2\Oc3ccccc3N(Cc3ccccc3F)C2=O)cc1	i	1.1	i	i	-12	i	nt	nt	nt
CN(CC(=O)Nc1ccc(F)c(F)c1F)C(=O)C1=NN(c2ccccc2)C(=O)CC1	i	nt	nt	nt	nt	nt	nt	nt	nt
CCCCn1c(N)c(N(CCOC)C(=O)COC(=O)CCOc2ccccc2)c(=O)[nH]c1=O	i	0.06	i	i	-6	i	i	i	?
COc1ccc(CNS(=O)(=O)NCc2ccccc2)cc1	i	-0.04	i	i	-6	i	nt	nt	nt
CCC(=O)OCc1c(C(F)(F)F)nn(C)c1Sc1ccc(F)cc1	i	-8.4*	i	i	-20	i	i	i	31%*
COc1ccc(CNC/C=C/c2ccccc2)cc1	i	-12*	i	i	-6	i	i	i	78%*
Cc1cc(S(=O)(=O)Nc2cc(C)c(O)c(C)c2)c(C)s1	i	-6.7*	i	i	-3	i	i	i	18%*
CC(=O)OC1=C(C#N)Cn2ccc3cccc1c32	nt	-6.7*	i	i	-5	i	i	i	i
Cc1nc(N2CCN(Cc3ccccc3)CC2)nc2c1C(=O)CC(C)C2 (stereo unspecified)	i	-7.1*	i	i	-15	i	i	i	8.9%*
CCc1cc(-c2n[nH]c(C)c2-c2nc(C)cs2)c(O)cc1OC	i	-11*	i	i	-15	i	i	i	6.3%*
O=C(N/N=C/c1c(F)cccc1Cl)c1ccc(Cn2cc(Br)cn2)o1	i	0.78	i	i	-6	i	nt	nt	nt
COc1ccc(CNCc2ccc(OC)c3ccccc23)cc1	i	-14*	i	i	0	i	i	i	8.1%*
COc1cccc(CNC(=O)C2CCN(S(=O)(=O)N3CCC(C)CC3)CC2)c1	i	-1.8	i	i	-2	i	nt	nt	nt
COc1ccc(/C=N/Nc2nc(C)cc(-c3ccccc3)n2)c(OC)c1	i	0.18	i	i	-4	i	nt	nt	nt
COCc1nc2ccccc2n1Cc1cccc(C)c1	i	-0.4	i	i	-7	i	nt	nt	nt
CCNCc1cc(Cl)c(OCc2ccccc2)c(OCC)c1	i	-7*	i	i	-9	i	i	i	47%*
NC(=O)C1=C[C@@H](C2CCCCC2)C[C@@H](OCc2ccc(CO)cc2)O1	i	-7.7*	i	i	-10	i	i	i	26%*
O=S(=O)(c1ccccc1)N1CCCc2ccccc21	nt	-6.5*	i	i	-1	i	i	i	22%*
S=C(NCc1ccccn1)NN=Cc1ccccn1	i	nt	nt	nt	nt	nt	nt	nt	nt
CCN(c1cccc(C)c1)S(=O)(=O)c1cc2c3c(c1)CCN3C(=O)CC2	i	-2.6	i	i	-9	i	nt	nt	nt
CCOC(=O)N1CCN(C(=O)COC(=O)CNC(=O)c2ccc(C)cc2)CC1	i	0.94	i	i	-6	i	nt	nt	nt
CCOC(=O)N1CCN(C(=O)Cc2ccccc2[N+](=O)[O-])CC1	i	0.78	i	i	-15	i	nt	nt	nt
O=C(NCCc1ccc(Cl)cc1)C1CCC(CNc2nc(=S)[nH]c3ccccc23)CC1 (stereo unspecified)	i	-0.98	i	i	-13	i	nt	nt	nt
CCN(c1cccc(C)c1)S(=O)(=O)c1ccc2c(c1)NC(=O)CS2	i	-5.9*	i	i	-9	i	i	i	i
SMILES	KCNK3 block	Kir21 block	KCNQ1 pot	KCNK9 inh-1	hERG protect	KCNQ1 inh	hERG inh	KCNK9 inh-2	Kir2-1 patch inh
Oc1ccc(Nc2nc(N3CCCC3)c3ccccc3n2)cc1	i	-7.5*	i	i	-13	i	64%*	i	i
COc1ccccc1N1CCN(Cc2c[nH]c3ccccc23)CC1	i	-0.61	i	i	-1	i	nt	nt	nt
CCOc1cccc(CNCc2cccnc2)c1OCc1ccccc1	i	-7.5*	i	i	-1	i	i	i	40%*
CCC1CCCCN1C(=S)NC(=O)c1cccc([N+](=O)[O-])c1 (stereo unspecified)	i	2.7	28*	i	20*	i	i	i	i
CCCCCCCn1c(=N)n(CC(=O)c2ccco2)c2ccccc21	i	-10*	i	i	-15	i	67%*	i	6.9%*
CC(C)CN(C(=O)COC(=O)CNC(=O)c1sc2ccccc2c1Cl)C1CCS(=O)(=O)C1 (stereo unspecified)	i	5.5	i	i	-16	i	i	i	i
Cc1cccc(NCc2ccc(N(C)C)cc2)n1	i	1.1	i	i	0	i	nt	nt	nt
CC(C)CCC(CCNCc1ccccn1)c1ccc(Cl)cc1 (stereo unspecified)	i	-6.7*	i	i	-14	i	70%*	i	i
CN(C)CCN(Cc1ccccc1)C(=O)[C@H](Cc1ccccc1)N1C(=O)c2ccccc2C1=O	i	-6*	i	i	-7	i	i	i	i
CCOC(=O)C(=CNc1ccc(NC2=NCC(C)(C)S2)cc1)C(=O)OCC	i	-7*	i	i	-10	i	i	i	22%*
CCn1c(COc2ccc(C)cc2)nnc1SCc1ccc(C#N)cc1	i	-7.9*	i	i	-13	i	i	i	7.3%*
C[C@@]12C(=O)N(CC3CC3)CC(=O)N1[C@H](/C=C/c1ccccc1)[C@@H]1C(=O)N(c3ccccc3)C(=O)[C@@H]12	i	0.97	i	i	-4	i	nt	nt	nt
O=C(COc1ccc(F)cc1)N(Cc1ccco1)C1CCS(=O)(=O)C1 (stereo unspecified)	i	-0.01	i	i	-11	i	nt	nt	nt
CCOC(=O)c1sc(NC(=O)CCN2CC(C)OC(C)C2)c(C(=O)OCC)c1C (stereo unspecified)	nt	0.59	i	i	-11	i	nt	nt	nt
CN(C)C(=O)c1ccccc1Sc1cc(Cl)ccc1Cl	i	-6.7*	i	i	-13	i	i	i	20%*
COc1ccc(CNCc2cccc3ccccc23)cc1	i	nt	i	i	0	i	i	i	nt
